Screens: PubChem BioAssay, several laboratories
A selection: hits, their analogues and other compounds. The true share with any hit is near 2%.
SENP1 FRET inh: human SENP1 catalytic domain inhibitors, primary screen, biochemical, FRET, uHTS | Sentrin-specific protease 1 (Homo sapiens), Q9P0U3 | recombinant SENP1 catalytic domain, CyPet-SUMO1-YPet FRET cleavage | inhibition, % at 10 µM | 0.21% of 360,000 active | AID 624204, 2012;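 active means inhibition at least 30% at 10 µM, raw YFP signal under a set limit, fluorescence ratio 0.5 to 1.5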;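 further: 0% = enzyme with DMSO and 100% = no enzyme wells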
Target sequence (Q9P0U3 419-644 limits assumed): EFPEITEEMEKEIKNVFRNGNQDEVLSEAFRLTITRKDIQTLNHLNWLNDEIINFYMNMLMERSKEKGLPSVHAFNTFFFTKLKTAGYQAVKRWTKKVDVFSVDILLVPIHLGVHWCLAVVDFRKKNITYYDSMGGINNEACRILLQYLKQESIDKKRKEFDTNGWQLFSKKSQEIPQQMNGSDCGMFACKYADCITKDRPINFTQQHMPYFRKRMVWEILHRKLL
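System: Recombinant human SENP1 catalytic domain, His6-tagged | Incubation: Enzyme reaction for 50 min at room temperature, dark | Medium: Tris pH 8 with BME, BSA, NP40 and catalase | Also added: 25 nM SUMO1 FRET substrate | Compound: 10 µM single point, 0.5% DMSO | Measured by: FRET fluorescence in CFP and YFP emission channels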
TPT1 inhibitor: Candida albicans TPT1 enzyme inhibitors, primary screen, biochemical, fluorescence polarization. AID 1962, 2009. recombinant caTPT1, FP RNA substrate dephosphorylation. 0.81% of 300,000 active. inhibition, % at 5 µM;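 active means inhibition above the mean of all tested compounds plus 3 SD, set per screening campaign, cut at about 24% in these data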;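 further: plate controls were DMSO alone for no effect and ferristatin control at 100 nM for full effect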
Rpn11 block: Rpn11 (PSMD14) deubiquitinase inhibitors, primary screen, biochemical, fluorescence polarization, uHTS. 26S proteasome non-ATPase regulatory subunit 14 (Homo sapiens), O00487. human 26S proteasome, Ub4-pepOG fluorescence polarization; 20S core pre-blocked with epoxomicin. inhibition, % at 20 µM. 0.59% of 360,000 active;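 active means inhibition at 20 µM, scaled to each plate's controls, above about 33%, limit read from the data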
Target sequence (O00487 whole entry, looked up): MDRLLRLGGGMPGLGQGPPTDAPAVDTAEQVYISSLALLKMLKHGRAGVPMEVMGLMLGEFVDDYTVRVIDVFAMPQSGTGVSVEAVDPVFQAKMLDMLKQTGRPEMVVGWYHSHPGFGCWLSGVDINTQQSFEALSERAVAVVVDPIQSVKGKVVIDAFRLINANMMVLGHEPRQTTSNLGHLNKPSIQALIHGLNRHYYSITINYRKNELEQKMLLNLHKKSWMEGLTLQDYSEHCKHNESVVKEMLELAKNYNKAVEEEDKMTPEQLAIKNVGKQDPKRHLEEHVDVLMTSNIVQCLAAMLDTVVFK
ATG4B inh: ATG4B protease inhibitors, primary screen, biochemical, fluorescence, uHTS. ATG4B cleavage of LC3-PLA2, NBD-HPC fluorescence, 1 h. inhibition, % at 8.33 µM. 0.51% of 340,000 active; in the data active means inhibition above about 40%
CSN deneddyl inh: inhibitors of CSN-mediated cullin deneddylation, primary screen, biochemical, fluorescence polarization, uHTS; 0.38% of 360,000 active; Purified CSN, SCF-Nedd8-OG deneddylation; inhibition, % at 12.5 µM; AID 651999, 2013;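 active means pattern-corrected inhibition above about 35%, with an unprinted fluorescence ratio check between 0.5 and 1.5, limit read from the data, passing the limit was not always enough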;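 further: 0% = enzyme with substrate and 100% = substrate without enzyme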
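test system = HEK293T-derived human Csn5 enzyme | amount = 0.24 nM Csn5 enzyme, final concentration | medium = Tris/NaCl/DTT buffer, pH 7.5 | schedule = 90 min reaction at room temperature | signal = FP | evaluation = inhibition of Csn5 cleavage, % | compound dosing = single dose of 12.5 µM compound with 0.25% DMSO | probe or stimulus = 10 nM SCFSkp2-Nedd8OG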
HNF4A DNA FP: change in binding of human HNF4A to DNA, primary screen, biochemical, fluorescence polarization, FITC-DNA | Hepatocyte nuclear factor 4-alpha (Homo sapiens), P41235 | 1 h | activity change, % at 10 µM | 0.3% of 360,000 active; in the data active means activity change above about 30%, passing the limit was not always enough
SENP1 conf: human SENP1 catalytic domain inhibitors, confirmation, biochemical, FRET endpoint, single concentration | shares compounds with SENP1 FRET inh | inhibition, % at 10 µM | AID 651678, 2012 | recombinant SENP1, CyPet-SUMO1-YPet FRET cleavage | 34% of 520 active; in the data active means inhibition mostly above about 35%, no sharp cut-off; inactive means mostly below about 32%;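 further: 0% = enzyme with DMSO and 100% = no enzyme control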
SENP1 kinetic: human SENP1 catalytic domain inhibitors, confirmation, biochemical, kinetic FRET, single concentration; shares compounds with SENP1 FRET inh; recombinant SENP1, CyPet-SUMO1-YPet FRET kinetic cleavage; inhibition, % at 10 µM; 26% of 520 active; AID 651690, 2012; in the data active means inhibition mostly above about 32%, no sharp cut-off; inactive means mostly below about 29%;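 further: 0% = DMSO with enzyme and 100% = no enzyme substrate only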
Numbers without * were called inactive; nt = no result given.

SMILES	SENP1 FRET inh	TPT1 inhibitor	Rpn11 block	ATG4B inh	CSN deneddyl inh	HNF4A DNA FP	SENP1 conf	SENP1 kinetic
CCCCC(=O)OCC(=O)C1(O)Cc2c(O)c3c(c(O)c2C(OC2CC(NC(=O)C(F)(F)F)C(O)C(C)O2)C1)C(=O)c1c(OC)cccc1C3=O (stereo not given)	95.1*	nt	34.2	2.5	47.4	59.6	27.4	12.5
Cc1cc(Oc2ccc(=O)n(C)n2)nc(SCC(N)=O)n1	38.0*	1.1	-0.2	-14.8	-4.6	3.3	-2.4	-3.7
Cc1cc(NC(=O)CSc2nc3ccccc3cc2C#N)no1	55.5*	-3.8	nt	-11.3	2.1	14.8	59.7*	49.8*
Cc1cc(OCc2cc(C(=O)N(C)C(C)c3ccccn3)no2)cc(C)c1Cl (stereo not given)	-1.8	-1.4	13.4	20.9	-0.2	2.0	nt	nt
N#C/C(=C\c1ccc(O)cc1)C(=O)NCc1ccccc1	-166.1	-2.2	-0.3	1.1	3.0	-0.5	nt	nt
CN(C)CCCN1C(=O)c2cccc3cccc(c23)C1=O	1.9	-3.8	3.5	-0.7	4.0	-2.6	nt	nt
c1ccc(-c2csc3ncnc(N4CCN(Cc5ccc6c(c5)OCO6)CC4)c23)cc1	0.3	-0.2	1.5	-7.5	-3.4	4.6	nt	nt
CC(c1ccco1)N(C(=O)c1cccs1)c1ccccn1 (stereo not given)	30.2*	-0.5	-4.2	-10.1	-4.5	2.9	-6.1	6.3
O=C(c1ccccc1)[C@@H]1[C@@H]2C(=O)N(c3ccc(F)cc3)C(=O)[C@@H]2C2CCCN21 (stereo not given in full)	75.6*	-12.5	-16.5	-5.1	0.5	-6.2	73.3*	47.9*
COc1c(C)cc(C(O)c2ncc(-c3ccc(Cl)cc3)[nH]2)cc1C (stereo not given)	-1.3	nt	8.5	nt	-4.7	1.2	nt	nt
CCOc1cccc(/C=C2\NC(=S)N(c3ccccc3)C2=O)c1O	47.6*	-0.6	6.7	0.7	-1.6	1.0	44.8*	18.1
Cc1ccc2cc(/C=N/NC(=O)c3ccc(F)cc3)c(Cl)nc2c1	0.8	1.6	7.5	-7.1	5.3	0.8	nt	nt
NS(=O)(=O)c1ccc(CNC(=S)NC2CCCCC2)cc1	39.6*	2.9	-3.2	-5.1	-0.9	1.2	-5.0	-4.7
N#Cc1ccc(-c2nc3ccc(Br)cn3c2Cc2ccccc2C(F)(F)F)cc1	45.4*	nt	14.4	nt	1.6	7.3	44.5*	35.7*
C=CCNC(=O)/C(C#N)=C/c1ccc(C)o1	0.2	-0.8	-0.9	-1.7	3.5	-0.5	nt	nt
COc1cc(-c2cnc3c(NC(C)=O)cc(-c4ccc(N5CCN(C)CC5)cc4)cn23)cc(OC)c1OC	33.7*	nt	20.7	nt	-3.1	11.3	12.4	-0.6
OCC1OC(n2cnc3c(/C=C(\O)c4ccccc4)ncnc32)C(O)C1O (stereo not given)	-10.0	nt	-0.5	1.3	-1.0	-0.8	nt	nt
COc1ccc(N(C)C(=O)Nc2ccc3nsnc3c2)cc1	55.5*	nt	-10.4	-7.1	-4.9	2.2	7.9	9.0
O=[N+]([O-])c1cccc(CSc2nc3ccccc3[nH]2)c1	-0.7	-1.0	-6.1	12.1	0.7	-5.4	nt	nt
CC1CCCCC12NC(=O)N(CC(=O)Nc1cccnc1)C2=O (stereo not given)	0.8	nt	4.1	nt	-2.4	1.6	nt	nt
COC(=O)CSc1nc2cc(C)ccc2cc1C#N	61.7*	-7.3	1.3	-1.8	1.9	-1.6	14.6	21.9
COc1ccc(NC(=O)CC#N)cc1OC	52.7*	2.7	0.0	3.3	4.1	4.1	-4.2	0.6
